Results published in ChEMBL document CHEMBL3526018, “Metabolites of PPI-2458, a selective, irreversible inhibitor of methionine aminopeptidase-2: structure determination and in vivo activity” (Drug Metab Dispos, 2013).
pKi: −log10 of the molar value. Calls of active or inactive are those of the source. The rule behind the calls is not given here.

Key:
[1] = system: Liver; test: Metabolic stability in mouse liver microsomes assessed as retention time of ((3R,4S,5S,6R)-4-((2R,3R)-3-(((S)-3,3-dimethyloxiran-2-yl)methyl)-2-methyloxiran-2-yl)-5-methoxy-1-oxaspiro[2.5]octan-6-yl ((R)-1-amino-3-methyl-1-oxobutan-2-yl)carbamate) at 5 mM by LC/MS analysis; format: ADME; conditions: 5000 µM
Procedure, shortened: (§1)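 Liver microsomes (pooled male/female) in 100 mM KPO4 pH 7.4 with PPI-2458 (5 mM stock), pre-incubated 5 min at 37°C, then 10 mM NADPH added; 20 min at 37°C with shaking. Time-zero and no-NADPH controls. Quenched with CH3CN; supernatant dried and redissolved in water. Analysed by LC-MS, ESI+ full scan 300–800 amu, C18 column, 10→50% B gradient.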

[2] = system: CYP3A5 (Homo sapiens); test: Activity of human recombinant CYP3A5 assessed as ((3R,4S,5S,6R)-5-methoxy-4-((2R,3R)-2-methyl-3-(3-methylbut-2-en-1-yl)oxiran-2-yl)-1-oxaspiro[2.5]octan-6-yl ((R)-1-amino-3-hydroxy-3-methyl-1-oxobutan-2-yl)carbamate) formation per pmol of enzyme
[3] = system: Rattus norvegicus; test: Inhibition of MetAP2 level in Sprague-Dawley rat lung assessed as free enzyme level at 0.3 mg/kg, iv by ELISA; format: functional, organism-based; design: dose 0.3 mg/kg
Procedure, shortened: (§2)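 Male Sprague-Dawley rats (200-225 g, n=3 per group) were dosed once IV at 0.3 mg/kg or PO at 0.3 or 3.0 mg/kg, in 11% HPCD in water. Blood, liver, lung, thymus and pooled non-mesenteric lymph nodes were taken at ~24 h and lysed or homogenized with NP-40. Free MetAP2 was measured by ELISA and expressed as % of vehicle.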

[4] = target: Cytochrome P450 3A4 (Homo sapiens, UniProt P08684); test: Inhibition of CYP3A4 activity in human liver microsomes using midazolam as a substrate by LC/MS analysis; format: ADME
Chain of Cytochrome P450 3A4 (P08684 whole entry): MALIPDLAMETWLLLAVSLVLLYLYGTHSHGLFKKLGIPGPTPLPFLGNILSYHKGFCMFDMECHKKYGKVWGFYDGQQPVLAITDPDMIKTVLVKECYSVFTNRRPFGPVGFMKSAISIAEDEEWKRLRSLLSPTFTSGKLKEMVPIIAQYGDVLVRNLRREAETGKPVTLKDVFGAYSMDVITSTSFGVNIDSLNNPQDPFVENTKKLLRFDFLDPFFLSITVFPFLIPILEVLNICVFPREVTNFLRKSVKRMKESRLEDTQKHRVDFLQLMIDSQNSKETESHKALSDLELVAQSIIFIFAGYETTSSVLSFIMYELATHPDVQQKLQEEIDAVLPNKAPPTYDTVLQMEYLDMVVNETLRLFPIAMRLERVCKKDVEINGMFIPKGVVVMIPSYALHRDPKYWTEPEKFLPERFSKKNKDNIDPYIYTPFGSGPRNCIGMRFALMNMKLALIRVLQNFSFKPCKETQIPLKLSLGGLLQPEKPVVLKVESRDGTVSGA

[5] = system: Liver; test: Metabolic stability in mouse liver microsomes assessed as retention time of ((3R,4S,5S,6R)-5-methoxy-4-((2R,3R)-2-methyl-3-(3-methylbut-2-en-1-yl)oxiran-2-yl)-1-oxaspiro[2.5]octan-6-yl ((R)-1-amino-3-hydroxy-3-methyl-1-oxobutan-2-yl)carbamate) at 5 mM by LC/MS analysis; format: ADME; conditions: 5000 µM; procedure, shortened: as §1
[6] = system: Rattus norvegicus; test: Inhibition of MetAP2 level in Sprague-Dawley rat lymph nodes assessed as free enzyme level at 0.3 mg/kg, po by ELISA; format: functional, organism-based; design: dose 0.3 mg/kg; procedure, shortened: as §2
[7] = system: CYP3A5 (Homo sapiens); test: Activity of human recombinant CYP3A5 assessed as ((3R,4S,5S,6R)-4-((2R,3R)-3-(((R)-3,3-dimethyloxiran-2-yl)methyl)-2-methyloxiran-2-yl)-5-methoxy-1-oxaspiro[2.5]octan-6-yl ((R)-1-amino-3-methyl-1-oxobutan-2-yl)carbamate) formation; conditions: recombinant enzyme
[8] = system: CYP3A4 (Homo sapiens); test: Activity of human recombinant CYP3A4 assessed as ((3R,4S,5S,6R)-4-((2R,3R)-3-((E)-4-hydroxy-3-methylbut-2-en-1-yl)-2-methyloxiran-2-yl)-5-methoxy-1-oxaspiro[2.5]octan-6-yl((R)-1-amino-3-methyl-1-oxobutan-2-yl)carbamate) formation per pmol of enzyme
[9] = target: Methionine aminopeptidase 2 (Homo sapiens) (UniProt P50579); test: Inhibition of human MetAP2 assessed as remaining enzyme activity after 1 hr
Chain of Methionine aminopeptidase 2 (Homo sapiens) (P50579 2-478 limits assumed): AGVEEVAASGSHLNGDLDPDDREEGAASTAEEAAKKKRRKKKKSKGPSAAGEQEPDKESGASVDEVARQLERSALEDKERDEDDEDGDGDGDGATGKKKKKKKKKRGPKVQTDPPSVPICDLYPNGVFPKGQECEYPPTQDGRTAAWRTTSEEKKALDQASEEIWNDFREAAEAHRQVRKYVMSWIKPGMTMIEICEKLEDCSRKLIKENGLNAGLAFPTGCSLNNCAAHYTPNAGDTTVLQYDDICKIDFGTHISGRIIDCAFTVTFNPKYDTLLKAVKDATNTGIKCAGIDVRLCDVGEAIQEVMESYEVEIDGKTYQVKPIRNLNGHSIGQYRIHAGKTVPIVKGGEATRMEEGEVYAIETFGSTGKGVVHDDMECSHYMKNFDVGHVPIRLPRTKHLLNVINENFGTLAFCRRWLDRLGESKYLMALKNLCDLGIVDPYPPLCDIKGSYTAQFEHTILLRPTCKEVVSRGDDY
Procedure, shortened: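 The hMetAP2 assay follows the fraction of active enzyme remaining during an 8 h incubation with inhibitor, relative to an enzyme-only control.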

[10] = system: Liver microsome; test: Metabolic stability in rat liver microsomes assessed as retention time of ((3R,4S,5S,6R)-4-((2R,3R)-3-((E)-4-hydroxy-3-methylbut-2-en-1-yl)-2-methyloxiran-2-yl)-5-methoxy-1-oxaspiro[2.5]octan-6-yl((R)-1-amino-3-methyl-1-oxobutan-2-yl)carbamate) at 5 mM by LC/MS analysis; format: ADME; conditions: 5000 µM; procedure, shortened: as §1
[11] = system: CYP3A5 (Homo sapiens); test: Activity of human recombinant CYP3A5 assessed as ((3R,4S,5S,6R)-4-((2R,3R)-3-((E)-4-hydroxy-3-methylbut-2-en-1-yl)-2-methyloxiran-2-yl)-5-methoxy-1-oxaspiro[2.5]octan-6-yl((R)-1-amino-3-methyl-1-oxobutan-2-yl)carbamate) formation per pmol of enzyme
[12] = system: CYP3A5 (Homo sapiens); test: Activity of human recombinant CYP3A5 assessed as ((3R,4S,5S,6R)-4-((2R,3R)-3-(((S)-3,3-dimethyloxiran-2-yl)methyl)-2-methyloxiran-2-yl)-5-methoxy-1-oxaspiro[2.5]octan-6-yl ((R)-1-amino-3-methyl-1-oxobutan-2-yl)carbamate) formation per pmol of enzyme
[13] = system: Liver microsome; test: Metabolic stability in human liver microsomes assessed as retention time of ((3R,4S,5S,6R)-4-((2R,3R)-3-(((S)-3,3-dimethyloxiran-2-yl)methyl)-2-methyloxiran-2-yl)-5-methoxy-1-oxaspiro[2.5]octan-6-yl ((R)-1-amino-3-methyl-1-oxobutan-2-yl)carbamate) at 5 mM by LC/MS analysis; format: ADME; conditions: 5000 µM

Drug metabolism [1]: metabolite_detected
Vmax [2]: 1.58 pmol/min
pKi [4]: 4.24
Drug metabolism [5]: metabolite_detected
Km [7]: 17 µM
Vmax [8]: 1.41 pmol/min
Activity [9]: 12%
Drug metabolism [10]: metabolite_detected
Vmax [11]: 0.8 pmol/min
Vmax [12]: 1.42 pmol/min
Drug metabolism [13]: metabolite_detected
SMILES: CO[C@@H]1[C@H](OC(=O)N[C@@H](C(N)=O)C(C)C)CC[C@]2(CO2)[C@H]1[C@@]1(C)O[C@@H]1CC=C(C)C [PPI-2458]
inhibition [3]: Active
inhibition [6]: Active
